Only some compounds are listed: those with a hit (about 4.3% of all), similar ones and a draw of the others.
SR-BI HDL uptake: inhibitors of SR-BI mediated HDL lipid uptake, primary screen, ldlA[mSR-BI] cells, fluorescence, single point. inhibition, % at 12.5 µM. hit rate 0.96% among 320,000. Scavenger receptor class B member 1 (Mus musculus), Q61009. ldlA[mSR-BI] CHO cells, DiI-HDL uptake fluorescence, 3 h;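 active = mean replicate inhibition of at least 70% and a set share of replicates each scoring 70 or more; inconclusive = meets just one of the two criteria; inactive = fails both criteria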
CR mimetic SO: reduction of superoxide in aged yeast, primary screen, HTS; S. cerevisiae aged cells, superoxide DHE fluorescence; hits give low values; superoxide response (% of plate mean), % at 10 µM; hit rate 0.18% among 330,000; AID 2690, 2010;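 active = superoxide response under a set limit, about three screen SD below normal, cut at about 65% in these data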;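 note: yeast aged for seven days with compound at 30 °C before DHE staining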
SMARCA2 act: SMARCA2 (BRM) function activators, primary screen, cell-based, luminescence, high throughput | MG213 cells, MMTV-luciferase reporter, dexamethasone, overnight | activation, % at 9.1 µM | hit rate 1% among 370,000 | AID 652017, 2013; in the data active = activation above about 7.8%
Hep lipid drop: inhibitors of hepatocyte lipid droplet formation, primary screen, imaging, high-throughput imaging, BODIPY stain. AML12 mouse hepatocytes, oleate lipid droplets. inhibition, % at 6.5 µM. hit rate 0.4% among 240,000. AID 1656, 2009;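 active = lipid droplet intensity inhibited by at least 50%, with more than 500 cells counted; inconclusive = wells with under 300 cells, treated as cytotoxic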
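System: AML12 hepatocytes (mouse). Probe or stimulus: oleic acid at 100 µM to induce lipid droplet formation. Times: overnight treatment with compound plus oleate. Detection: Image-based BODIPY and DAPI two-channel analysis. Evaluation: percent inhibition of filter-corrected integrated lipid droplet intensity per well.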
AHR activator: AHR activators, primary screen, cell-based, luminescence, luciferase reporter, human. Aryl hydrocarbon receptor (Homo sapiens), P35869. activation, % at 5 µM. hit rate 2.5% among 320,000. AHR-responsive luciferase reporter cells; in the data active = activation above about 47%
SR-BI DiI-HDL act: activators of SR-BI mediated DiI-HDL uptake, primary screen, ldlA[mSR-BI] CHO cells, DiI fluorescence; 3 h; 100 = double the neutral-control signal; activation, % at 12.5 µM; hit rate 0.096% among 320,000; AID 504775, 2011;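 active = mean replicate activation of at least 60% and every replicate at or above 60%; inconclusive = mean or all-replicate condition met, but not both; inactive = mean below 60% and not all replicates reaching 60%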
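Test system: SR-BI-overexpressing, LDLR-lacking CHO cells; Also added: labelled HDL, 10 µg/mL; Measured by: bottom-read cell fluorescence after medium removal, ex 550/em 595 nm; Timing: 3 h uptake period with compound, 37 °C; Buffer or medium: F12, 0.5% BSA, 25 mM HEPES; Doses: single compound concentration, delivered by pin transfer.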
A number is an active result; - = inactive; ? = inconclusive; . = not tested or not shown.

SMILES	SR-BI HDL uptake	CR mimetic SO	SMARCA2 act	Hep lipid drop	AHR activator	SR-BI DiI-HDL act
C/C(=N\Nc1nc2ccccc2[nH]1)c1cc2ccccc2o1	-	-	-	-	53.8	-
Cc1ccc(C2=NN(S(C)(=O)=O)C(c3cccs3)C2)cc1 (configuration not stated)	-	-	-	.	-	-
COc1cccc(C(=O)NCCSc2ccc(C)cc2)c1	-	-	-	-	-	-
NS(=O)(=O)c1ccc(N=Nc2c(-c3ccccc3)[nH]n(-c3nc(-c4ccccc4)cs3)c2=O)cc1	112	-	-	-	-	-
Cc1c(C(=O)OC2CCCC2)[nH]c2c1C(=O)CC(c1ccco1)C2 (configuration not stated)	-	-	-	?	57	-
CCOc1ccc(-n2c(SCC(=O)Nc3ccc(S(=O)(=O)Nc4nccs4)cc3)nnc2-c2ccco2)cc1	.	.	-	.	.	.
O=C(OCCNc1nc(-c2ccccc2)nc2ccccc12)c1ccncc1	-	-	-	-	47	-
c1ccc([C@H]2CN3C(=N2)Sc2ccccc23)cc1	-	-	-	.	72.2	-
O=C1C=C(c2cccc3c2Oc2ccccc2S3)C[C@@H](c2ccc3c(c2)OCO3)C1	.	.	-	.	.	.
CCc1nnc(NC(=O)/C=C/c2cccs2)s1	-	-	-	-	52	-
C/C(=N\Nc1nc2ccccc2[nH]1)c1ccc2c(c1)OCO2	-	-	-	-	128.1	-
COC(=O)[C@]12C[C@H](CC(=O)NCc3cccc4ccccc34)C(=O)N(CCc3ccc(OC)c(OC)c3)C1=C[C@H](C(C)(C)C)O[C@@H]2C	.	.	-	.	.	.
CC(=O)CC[C@H]1CC[C@]2(CCCN(S(=O)(=O)C3CCCCC3)C2)O1	.	.	-	.	.	.
Nc1nc2c(ncn2[C@@H]2O[C@H](C(=O)N[C@H](Cc3ccccc3)C(=O)NCCCc3ccccc3)[C@@H](O)[C@H]2O)c(=O)[nH]1	.	.	-	.	.	.
O=C(CC1Oc2ccccc2NC1=O)NCc1ccccc1 (configuration not stated)	-	-	-	.	-	-
COC(=O)[C@]12C[C@H](CC(=O)N3CCCCC3)C(=O)N(CCC3=CCCCC3)C1=C[C@H](C(C)(C)C)O[C@@H]2C	.	.	-	.	.	.
COc1ccc(C(=O)Nc2ccc(NC(=O)c3cc(OC)c(OC)c(OC)c3)cn2)cc1	77	-	-	-	-	-
C[C@H](CO)N1C[C@H](C)[C@H](CN(C)C(=O)Nc2cccc3ccccc23)Oc2ncc(Br)cc2C1=O	.	.	-	.	.	.
CN(c1ccc(C(=O)N2CCOCC2)cc1)S(=O)(=O)c1ccc(Cl)cc1	-	-	-	-	-	-
COc1ccc2nc(SCC(=O)NCc3ccc(F)cc3)[nH]c2c1	.	-	-	-	-	.
O=c1[nH]c(CS(=O)(=O)c2ccccc2)nc2ccccc12	-	-	-	-	74	-
COc1ccc(C)cc1S(=O)(=O)NCCN1CCOCC1	74	-	-	-	-	-
Cc1noc(C(=O)N2CCN(c3ccc(F)cc3)CC2)c1Cl	-	-	-	-	48	-
CCOc1ccc(-n2c(COc3ccccc3)nnc2SCC(=O)Nc2ccc3c(c2)OCCO3)cc1	.	.	-	.	.	.
Cc1ccc(NC(=O)C(C)OC(=O)CSc2ccccc2)cc1 (configuration not stated)	-	-	-	.	-	-
SMILES	SR-BI HDL uptake	CR mimetic SO	SMARCA2 act	Hep lipid drop	AHR activator	SR-BI DiI-HDL act
O=C(NCc1nc2ccccc2[nH]1)c1ccco1	-	-	-	-	-	-
COc1ccccc1C(=O)NC(C)c1ccc(-n2ccnc2)cc1 (configuration not stated)	-	-	-	-	60	-
Cn1cccc1-c1nc2ccc(NC(=O)c3ccc([N+](=O)[O-])cc3)cc2[nH]1	86.9	-	-	-	-	-
Cc1[nH]c2ccccc2c1N=Nc1ccccc1C(=O)O	-	-	-	-	75	-
Cc1cccc(NC(=O)c2ccc3ccccc3n2)c1C	-	-	-	.	57.5	-
COc1ccccc1NC(=O)NC(=O)N(C(C)C)S(C)(=O)=O	-	-	-	.	59.9	-
COC(=O)[C@]12C[C@H](CC(=O)NCCC(C)C)C(=O)N(CCC3=CCCCC3)C1=C[C@H](C(C)C)O[C@@H]2C1CC1	.	.	-	.	.	.
COc1ccc(SC2=C[C@@]3(O)CC[C@@H](O)[C@@](Sc4ccc(OC)cc4)(C2=O)[C@H]3O)cc1	.	.	-	.	.	.
O=C(CSC1=NCCN1)Nc1ccccc1[N+](=O)[O-]	?	-	-	-	-	-
CCCNC(=O)N1CC[C@H]2[C@@H]1c1cc(-c3ccc(F)cc3)ccc1N(C)[C@H]2CO	.	.	-	.	.	.
COCc1[nH]nc2c1C(c1ccc(C)cc1)N(Cc1ccccc1)C2=O (configuration not stated)	.	.	-	.	.	.
Cc1cc(Nc2ccc(OC(F)F)cc2)cc(=O)n1-c1ccc(OC(F)F)cc1	.	.	-	.	.	.
COc1ccc(C(=O)/C=C(\Nc2ccc(F)cc2)c2ccc(OC)cc2OC)c(OC)c1	.	.	-	.	.	.
O=C(/C=C(\Nc1cccc(F)c1)c1ccccc1)c1ccccc1	.	.	-	.	.	.
CC1CCN(CCCNS(=O)(=O)c2cc3c(cc2Br)CCN3C(=O)C2CC2)CC1	.	.	-	.	.	.
C[C@@H]1ON(C)[C@H]2C[C@H]3c4[nH]c5c(-c6cc(Cl)cc(Cl)c6)cccc5c4CCN3C(=O)[C@@H]12	.	.	-	.	.	.
Cc1cc(C(=O)N/N=C/c2ccc([N+](=O)[O-])cc2)c2ccccc2n1	-	-	-	-	-	-
O=S1(=O)c2ccc(Br)cc2OC[C@@H](c2ccccc2)N1Cc1cn(CCC2OCCCO2)nn1	.	.	-	.	.	.
CCc1ccc(OCC(=O)NC(C)(C)C)cc1	-	-	-	-	-	-
Fc1ccc(NC(=S)Nc2cc(-c3ccccc3)[nH]n2)cc1Cl	-	-	-	-	53.5	-
Oc1ccc(-c2nccs2)cc1	-	.	-	.	.	73
COc1ccc(COc2cc(-c3cccc(OC)c3)nc3ccc(NC(=O)c4ccc(OC)cc4)cc23)cc1	73	-	-	-	-	-
CC12C(=O)N(c3nccs3)C(=O)C1(C)C1CCC2O1 (configuration not stated)	.	.	-	.	.	.
C=CCn1c(-c2sc3nc(C)cc(C)c3c2N)n[nH]c1=S	.	-	-	-	100	.
COC(=O)c1sccc1NC(=O)/C=C/c1ccc(Cl)cc1	-	-	-	-	54	-
Cc1cc(Br)ccc1NC(=O)CNC(=O)c1ccc(-n2cncn2)c([N+](=O)[O-])c1	-	-	-	.	-	-
COC(=O)C[C@H]1CC[C@@H]2[C@H](COc3ccc(NC(=O)NCc4ccccc4)cc3C(=O)N2C)O1	.	.	-	.	.	.

Source: PubChem (several laboratories)
